Each structure is given as a SMILES string. Where only a bound is given, the exact number is not on record here.

As a reminder, the IC50 is the concentration at which inhibition is half-maximal.

One test has as its system Eimeria tenella. The experiment in a line: Anticoccidial activity (percent reduction in oocyst production) against Eimeria tenella in white leghorn chickens at 100 ppm. The format is functional. Also noted: scale not given: the % may be the effect or the level left. The essentials:
(§1)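 White Leghorn chicks were acclimated, then at 3 days old sorted by weight and randomized to medicated or control diets. There were one or two replicates of two birds per treatment. After 24 h of premedication, one bird per replicate got E. acervulina and the other E. tenella, both drug-sensitive laboratory strains. Inocula were sporulated oocysts in tap water, 0.25 mL per bird, giving low-to-moderate infection.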

The test system of another test is Eimeria acervulina. Put plainly: Anticoccidial activity (percent reduction in oocyst production) against Eimeria acervulina in white leghorn chickens at 100 ppm. The test is classed as functional. Also noted: scale not given: the % may be the effect or the level left. The essentials:
as §1

In test [1] the target is cGMP-dependent protein kinase (Eimeria tenella, UniProt Q8MMZ8). Put plainly: In vitro inhibition of Eimeria tenella cGMP-dependent protein kinase.
Chain of cGMP-dependent protein kinase (Q8MMZ8 whole entry): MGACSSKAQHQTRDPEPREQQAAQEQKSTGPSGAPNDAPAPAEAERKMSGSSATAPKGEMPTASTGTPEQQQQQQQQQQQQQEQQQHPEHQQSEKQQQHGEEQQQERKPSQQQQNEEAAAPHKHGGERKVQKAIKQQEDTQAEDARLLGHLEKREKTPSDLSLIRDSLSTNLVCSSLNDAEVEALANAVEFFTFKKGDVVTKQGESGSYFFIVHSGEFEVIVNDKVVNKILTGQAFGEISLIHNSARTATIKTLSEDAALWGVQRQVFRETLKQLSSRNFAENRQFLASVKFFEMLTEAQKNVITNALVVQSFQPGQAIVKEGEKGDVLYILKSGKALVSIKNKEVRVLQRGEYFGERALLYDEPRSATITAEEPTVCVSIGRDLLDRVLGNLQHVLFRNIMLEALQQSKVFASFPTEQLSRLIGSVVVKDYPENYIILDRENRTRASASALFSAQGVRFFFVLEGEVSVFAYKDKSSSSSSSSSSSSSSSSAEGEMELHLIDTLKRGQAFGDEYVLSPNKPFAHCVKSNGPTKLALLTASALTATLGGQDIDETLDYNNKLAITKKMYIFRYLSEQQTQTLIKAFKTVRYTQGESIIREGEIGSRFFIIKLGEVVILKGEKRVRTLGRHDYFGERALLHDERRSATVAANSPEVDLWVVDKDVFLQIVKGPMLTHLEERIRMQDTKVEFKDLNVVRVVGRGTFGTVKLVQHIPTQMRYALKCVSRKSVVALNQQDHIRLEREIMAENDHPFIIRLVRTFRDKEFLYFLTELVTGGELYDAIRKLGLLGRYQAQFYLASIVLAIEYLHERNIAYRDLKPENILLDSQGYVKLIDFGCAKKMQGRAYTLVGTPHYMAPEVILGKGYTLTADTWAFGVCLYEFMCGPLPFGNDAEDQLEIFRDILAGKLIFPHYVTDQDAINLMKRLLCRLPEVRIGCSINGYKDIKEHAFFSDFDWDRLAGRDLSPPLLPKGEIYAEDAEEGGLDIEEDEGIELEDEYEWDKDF
The next test is filed under the species Gallus gallus. The experiment in a line: Anticoccidial activity (percent reduction in oocyst production) against Eimeria acervulina in white leghorn chickens at 25 ppm. The test is classed as functional. Also noted: scale not given: the % may be the effect or the level left. The essentials:
as §1

As for `CC(N)CN1CCC(c2cc(-c3ccncc3)c(-c3ccc(F)cc3)[nH]2)CC1` (stereo not drawn), the Activity result with Eimeria tenella and in the test on Eimeria acervulina was “>=80%” throughout. Further, half-maximal inhibition in test [1] (IC50) required 2 nM.
In the case of `CN1CCC(c2cc(-c3ccncc3)c(-c3ccc(F)c(F)c3)[nH]2)CC1`, the figures for the Activity result in the test on Eimeria tenella and in the test with Eimeria acervulina were “>=80%” and below 50%, respectively. The IC50 in test [1] is 2 nM.
Consider `CN1CCC(c2[nH]c(-c3ccc(F)cc3)c(-c3ccncc3)c2Cl)CC1`, for which, in the test with Eimeria acervulina, the Activity is on record as below 50%. In addition, the IC50 in test [1] came to 1.02 nM.
For `CN1CCC(c2cc(-c3ccncc3)c(-c3ccc(F)cc3)o2)CC1`, the Activity in the test with Eimeria tenella was below 50%. 2.1 nM corresponded to half-maximal inhibition in test [1] (IC50).
In the same order, the values of `CN1CCC(c2cc(-c3ccncc3)c(-c3ccc(F)c(Cl)c3)[nH]2)CC1` are “>=80%” and 0.44 nM.
For the molecule `CN1CCC(c2cc(-c3ccncc3)c(-c3ccsc3)[nH]2)CC1`, the Activity in the test with Eimeria tenella and in the test with Eimeria acervulina was below 50% each time. This molecule also displayed an IC50 in test [1] of 11.9 nM.
For `CN1CCC(c2nc(-c3ccc(F)cc3)c(-c3ccncc3)o2)CC1`, the Activity result in the test with Eimeria tenella and in the test with Eimeria acervulina was “>=80%” in each case. For the same molecule, inhibition in test [1] was half-maximal at 0.97 nM (IC50).
For the molecule `CN1CCC(c2cc(-c3ccncc3)c(-c3cccc(F)c3)[nH]2)CC1`, the Activity in the test on Eimeria tenella and with Eimeria acervulina was below 50% in each case. For the same molecule, the IC50 in test [1] was determined as 7.4 nM.
For `CN1CCC(c2cc(-c3ccncc3)c(-c3ccco3)[nH]2)CC1`, the Activity in the test with Eimeria tenella and in the test on Eimeria acervulina was below 50% each time. For the same molecule, it took 11.1 nM to reach half-maximal inhibition in test [1] (IC50).
In the case of `OC1(CN2CCC(c3cc(-c4ccncc4)c(-c4ccc(F)cc4)[nH]3)CC2)CC1`, the Activity result with Eimeria tenella and in the test on Eimeria acervulina was “>=80%” each time. The molecule further returned an IC50 in test [1] of 1.1 nM.
Consider `OCCCN1CCC(c2cc(-c3ccncc3)c(-c3ccc(F)cc3)[nH]2)CC1`, for which the Activity result in the test on Eimeria acervulina was “>=80%”. This molecule also showed an IC50 in test [1] of 0.53 nM.
In the case of `CN1CCC(c2cc(-c3ccncc3)c(-c3ccc(C(F)(F)F)cc3)[nH]2)CC1`, the Activity in the test on Eimeria tenella and in the test on Eimeria acervulina was below 50% throughout. Also, the IC50 in test [1] came to 55 nM.
Turning to `Cc1cc(-c2cc(C3CCN(C)CC3)[nH]c2-c2ccc(F)cc2)ccn1`, the Activity with Eimeria tenella and in the test on Eimeria acervulina was below 50% in each case. The molecule also gave an IC50 in test [1] of 2.8 nM.
For `NC1(CN2CCC(c3cc(-c4ccncc4)c(-c4ccc(F)cc4)[nH]3)CC2)CC1`, the Activity in the test with Eimeria tenella and in the test with Eimeria acervulina was below 50% each time. Besides, the half-inhibitory concentration (IC50) in test [1] worked out at 0.24 nM.
Consider `CN1CCC(c2cc(-c3ccccn3)c(-c3ccc(F)cc3)[nH]2)CC1`, for which the Activity with Eimeria tenella and with Eimeria acervulina was below 50% each time. In addition, in test [1], 23.6 nM corresponded to half-maximal inhibition (IC50).
Take `CN1CCC(c2cc(-c3ccncc3)c(-c3ccoc3)[nH]2)CC1`: the Activity in the test on Eimeria tenella and in the test on Eimeria acervulina was below 50% each time. Further, the IC50 in test [1] is 26.3 nM.
Consider `CN1CCC1CN1CCC(c2cc(-c3ccncc3)c(-c3ccc(F)cc3)[nH]2)CC1` (stereo not drawn), for which the Activity result in the test with Eimeria tenella and in the test with Eimeria acervulina was “>=80%” in each case. Also, the IC50 in test [1] turned out to be 0.28 nM.
In the case of `CN1CCC(c2cc(-c3ccncc3)c(-c3ccc(F)cc3)s2)CC1`, the Activity result in the test on Eimeria tenella and in the test on Eimeria acervulina was “>=80%” each time. Further, 4.2 nM corresponded to half-maximal inhibition in test [1] (IC50).
`CN1CCC(c2cc(-c3ccncc3)c(-c3ccc(S(C)(=O)=O)cc3)[nH]2)CC1`: the Activity result is reported as “>=80%” with Eimeria tenella and below 50% with Eimeria acervulina. In test [1], the IC50 worked out at 42 nM.
For `Cc1cnccc1-c1cc(C2CCN(C)CC2)[nH]c1-c1ccc(F)cc1`, the Activity in the test on Eimeria tenella and in the test on Eimeria acervulina was below 50% in each case. In addition, the IC50 in test [1] is 1.7 nM.
For `CN1CCC(c2nc(-c3ccc(F)cc3)c(-c3ccncc3)s2)CC1`, the Activity in the test filed under Gallus gallus is 0%; with Eimeria tenella, below 50%. The IC50 in test [1] came to 1.5 nM.
For the molecule `CN1CCC(c2cc(-c3ccc(F)cc3)c(-c3ccc(F)cc3)[nH]2)CC1`, the Activity in the test on Eimeria tenella and in the test with Eimeria acervulina was below 50% in each case. For the same molecule, the IC50 in test [1] came out at 15.6 nM.
In the case of `CN1CCC(c2cc(-c3ccncc3)c(-c3ccc(OC(F)(F)F)cc3)[nH]2)CC1`, the Activity entry is listed as “>=80%” in the test with Eimeria tenella and below 50% in the test on Eimeria acervulina. Further, the IC50 in test [1] came out at 46 nM.
Turning to `OCCN1CCC(c2cc(-c3ccncc3)c(-c3ccc(F)cc3)[nH]2)CC1`, the Activity entry with Eimeria tenella and in the test on Eimeria acervulina was “>=80%” throughout. The same molecule returned an IC50 in test [1] of 0.71 nM.
For the molecule `CN1CCC(c2nc(-c3ccc(F)cc3)c(-c3ccncc3)[nH]2)CC1`, the figures for the Activity result in the test with Eimeria tenella and in the test on Eimeria acervulina were “>=80%” and below 50%, respectively. For the same molecule, in test [1], the IC50 is 1.1 nM.
For `CC(=O)CN1CCC(c2cc(-c3ccncc3)c(-c3ccc(F)cc3)[nH]2)CC1` the same measures were below 50%, below 50% and 0.32 nM.
`CN1CCC(c2cc(-c3ccncc3)c(-c3nccs3)[nH]2)CC1`: the Activity in the test on Eimeria tenella and in the test with Eimeria acervulina was below 50% in each case. In addition, in test [1], the IC50 came to 39.7 nM.
With `CN1CCC(c2cc(-c3ccncc3)c(-c3ccccc3)[nH]2)CC1`, the IC50 in test [1] was 3.1 nM.
As to `CN1CCC(c2cc(-c3ccncc3)c(-c3ccc(F)c(Br)c3)[nH]2)CC1`, the Activity in the test on Eimeria tenella and in the test on Eimeria acervulina was below 50% in each case. Moreover, in test [1], 0.15 nM corresponded to half-maximal inhibition (IC50).
`CCCN1CCC(c2cc(-c3ccncc3)c(-c3ccc(F)cc3)[nH]2)CC1`: the Activity in the test on Eimeria tenella and with Eimeria acervulina was below 50% each time. The midpoint of inhibition in test [1], the IC50, lay at 4.2 nM.
Take `CN1CCC(c2cc(-c3ccncc3)c(-c3ccc(Cl)cc3)[nH]2)CC1`: the Activity with Eimeria tenella is reported as below 50%; in the test with Eimeria acervulina it was “>=80%”. In addition, in test [1], the IC50 turned out to be 1 nM.
In the same order, the values of `Cc1c(C2CCN(C)CC2)[nH]c(-c2ccc(F)cc2)c1-c1ccncc1` are below 50%, below 50% and 1 nM.
In the same order, the values of `Cc1cc(-c2cc(C3CCN(C)CC3)[nH]c2-c2ccc(F)cc2)on1` are below 50%, below 50% and above 1000 nM.
For `CN1CCC(c2cc(-c3ccncc3)c(-c3ccc(F)cc3)nn2)CC1` the same measures were below 50%, below 50% and 1000 nM.
`NCCCN1CCC(c2cc(-c3ccncc3)c(-c3ccc(F)cc3)[nH]2)CC1`: the Activity in the test with Eimeria tenella and with Eimeria acervulina was below 50% each time. The molecule further displayed an IC50 in test [1] of 0.046 nM.
Take `CN1CCC(c2cc(-c3ccncc3)c(-c3ccc(F)cc3)[nH]2)CC1`: the Activity entry in the test with Eimeria tenella and with Eimeria acervulina was “>=80%” throughout. In test [1], this molecule gave an IC50 of 0.7 nM.
For the molecule `NCCN1CCC(c2cc(-c3ccncc3)c(-c3ccc(F)cc3)[nH]2)CC1`, the Activity in the test on Eimeria tenella and with Eimeria acervulina was below 50% throughout. For the same molecule, inhibition in test [1] was half-maximal at 0.28 nM (IC50).
Take `CN1CCC(c2cc(-c3cccnc3)c(-c3ccc(F)cc3)[nH]2)CC1`: the Activity with Eimeria tenella was below 50%. For the same molecule, the IC50 in test [1] worked out at 11.7 nM.
For the molecule `CN1CCC(c2cc(-c3ccncc3)c(-c3ccc(O)cc3)[nH]2)CC1`, the Activity in the test on Eimeria tenella and in the test with Eimeria acervulina was below 50% in each case. Moreover, the IC50 in test [1] was determined as 50 nM.
Take `CN1CCC(c2[nH]c(-c3ccc(F)cc3)c(-c3ccncc3)c2Br)CC1`: the Activity with Eimeria tenella and with Eimeria acervulina was below 50% each time. Half-maximal inhibition in test [1] (IC50) required 1.2 nM.

Source of the values: ChEMBL document CHEMBL1140243, “Synthesis and SAR of 2,3-diarylpyrrole inhibitors of parasite cGMP-dependent protein kinase as novel anticoccidial agents” (Bioorg Med Chem Lett, 2005).
